Data on 17 molecules can be found in ChEMBL document CHEMBL1687890, “Design, synthesis, pharmacological evaluation, and structure-activity study of novel endomorphin analogues with multiple structural modifications” (J Med Chem, 2011).

pEC50, pKi: −log10 of the molar value. Bounds are passed on as bounds.

In general, pKi refers to −log10 of the Ki, conventionally taken in molar units. A word on the Emax: it is the greatest response seen or fitted, relative to the assay's reference. Broadly, the pEC50 is −log10 of the EC50, conventionally taken in molar units. Higher therefore signals a small EC50. A word on the half-life: it is the time needed for the level to fall by half in the phase considered. The low end stands for fast loss, the high end for slow loss.

Data set [1] concerns the target Delta-type opioid receptor (Rattus norvegicus, UniProt P33533). In words: Displacement of [3H][Ile5,6]deltorphin2 from delta opioid receptor in rat brain membrane homogenate by liquid scintillation counting. The class given is cell membranes.
For data set [2], the species on record is Rattus norvegicus. The experiment in a line: Selectivity ratio of Ki for delta opioid receptor in rat brain to mu opioid receptor in rat brain. The class given is tissue-based.
The target of data set [3] is T1, Mu-type opioid receptor (Rattus norvegicus, UniProt P33535). The experiment in a line: Displacement of [3H]DAMGO from mu opioid receptor in rat brain membrane homogenate by liquid scintillation counting. The class given is cell membranes. On the technique in general: Loss of bound radioactivity is the signal in a displacement assay; it reports binding, not function.

Data set [4] concerns the target Mu-type opioid receptor (Rattus norvegicus) (UniProt P33535). In words: Agonist activity at opioid receptor in mu rat brain membrane by [35S]GTPgammaS binding assay relative to baseline in presence of opioid-selective antagonist naloxone. The class given is functional, cell membranes. For orientation: Binding of GTPγS marks nucleotide exchange on a G protein.
The target in data set [5] is T1, Mu-type opioid receptor. In words: Agonist activity at mu opioid receptor in rat brain membrane by [35S]GTPgammaS binding assay. Format: functional, cell membranes.
In data set [6] the target is Mu-type opioid receptor (Rattus norvegicus) (UniProt P33535). The experiment in a line: Agonist activity at mu opioid receptor in rat brain membrane by [35S]GTPgammaS binding assay relative to baseline. The class given is functional, cell membranes.
Data set [7] in a line: Half life in rat brain homogenate by RP-HPLC. Format: ADME, tissue-based. In short, it runs like this: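 Peptide (1 mM stock in 50 mM Tris-HCl pH 7.4, 1:10 into homogenate) incubated at 37 °C with crude rat brain homogenate (5.0 mg/mL protein). Aliquots quenched with HCl, centrifuged, supernatant run on RP-HPLC. k from linear regression of ln(A/A0) vs time over at least 5 time points; t1/2 = ln2/k, pseudo-first-order. At least three experiments.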

Delta-type opioid receptor, sequence (P33533 whole entry): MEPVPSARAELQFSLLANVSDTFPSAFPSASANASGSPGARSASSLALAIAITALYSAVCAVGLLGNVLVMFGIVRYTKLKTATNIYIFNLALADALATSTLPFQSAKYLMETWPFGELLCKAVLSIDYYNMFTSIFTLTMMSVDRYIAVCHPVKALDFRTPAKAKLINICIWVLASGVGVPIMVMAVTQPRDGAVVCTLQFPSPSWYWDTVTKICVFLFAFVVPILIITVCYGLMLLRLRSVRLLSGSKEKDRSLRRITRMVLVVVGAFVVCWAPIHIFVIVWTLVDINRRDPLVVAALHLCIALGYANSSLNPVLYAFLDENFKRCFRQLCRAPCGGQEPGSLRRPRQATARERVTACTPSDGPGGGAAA
Mu-type opioid receptor (Rattus norvegicus), sequence (P33535 whole entry): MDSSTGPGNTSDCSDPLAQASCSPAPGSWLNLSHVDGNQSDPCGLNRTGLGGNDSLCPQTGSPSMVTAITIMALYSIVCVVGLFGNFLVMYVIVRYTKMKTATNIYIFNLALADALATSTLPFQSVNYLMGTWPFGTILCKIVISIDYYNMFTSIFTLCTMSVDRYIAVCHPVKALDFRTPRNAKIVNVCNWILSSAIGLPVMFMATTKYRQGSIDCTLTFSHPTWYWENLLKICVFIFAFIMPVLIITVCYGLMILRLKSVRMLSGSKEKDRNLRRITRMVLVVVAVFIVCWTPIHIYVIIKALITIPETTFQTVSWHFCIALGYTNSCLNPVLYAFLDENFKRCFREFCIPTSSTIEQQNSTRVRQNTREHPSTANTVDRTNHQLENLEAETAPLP
T1 sequence (P33535 whole entry): as above

Regarding `C[C@H](c1ccccc1)[C@@H](NC(=O)[C@H](Cc1ccccc1)NC(=O)[C@H]1CCCC[C@H]1NC(=O)[C@@H](N)Cc1ccc(O)cc1)C(N)=O`, in data set [1], the pKi is 5.90.
As to `Cc1cc(CC(N)C(=O)N[C@@H]2CCCC[C@@H]2C(=O)N[C@@H](Cc2c[nH]c3ccccc23)C(=O)N[C@@H](C(N)=O)[C@H](C)c2ccccc2)cc(C)c1O` (some centres undefined), the Ratio Ki in data set [2] came out at 69. Also, the figures for the pKi in data set [1] and in data set [3] were 6.54 and 8.39, respectively.
`Cc1cc(CC(N)C(=O)N[C@@H]2CCCC[C@@H]2C(=O)N[C@@H](Cc2c[nH]c3ccccc23)C(=O)NC(Cc2ccc(F)cc2)C(N)=O)cc(C)c1O` (some centres undefined): the Ratio Ki in data set [2] amounted to 237. Also, the Emax came out at 127% in data set [4] and 163% in data set [6]. In addition, the pKi in data set [1] is 5.58; in data set [3] it was 7.95. In data set [5], this molecule had a pEC50 of 8.09.
As for `Cc1cc(CC(N)C(=O)N[C@@H]2CCCC[C@@H]2C(=O)N[C@@H](Cc2ccccc2)C(=O)NC(Cc2ccc(F)cc2)C(N)=O)cc(C)c1O` (some centres undefined), the half-life in data set [7] is more than 20 h. The same molecule showed a pKi in data set [1] of 7.02.
Regarding `NC(=O)C(Cc1ccc(F)cc1)NC(=O)[C@H](Cc1c[nH]c2ccccc12)NC(=O)[C@H]1CCCC[C@H]1NC(=O)[C@@H](N)Cc1ccc(O)cc1` (some centres undefined), in data set [2], the Ratio Ki was found to be 178. Besides, the maximal effect (Emax) amounted to 125% in data set [4] and 174% in data set [6]. Also, the half-life in data set [7] was more than 20 h. Besides, the pKi in data set [1] is 6.24; in data set [3], 8.49. For the same molecule, the negative logarithm of the EC50 (pEC50) in data set [5] was 6.42.
As to `NC(=O)[C@H](Cc1ccccc1)NC(=O)[C@H](Cc1ccccc1)NC(=O)[C@@H]1CCCN1C(=O)[C@@H](N)Cc1ccc(O)cc1` [ENDOMORPHIN 2], the figures for the Emax in data set [4] and in data set [6] were 123% and 163%, respectively. In addition, the half-life in data set [7] was 0.095 h.
For the molecule `C[C@@H](c1ccccc1)[C@H](NC(=O)[C@H](Cc1ccccc1)NC(=O)[C@H]1CCCC[C@H]1NC(=O)[C@@H](N)Cc1ccc(O)cc1)C(N)=O`, the pKi in data set [1] was 6.18.
In the case of `C[C@@H](c1ccccc1)[C@H](NC(=O)[C@H](Cc1c[nH]c2ccccc12)NC(=O)[C@H]1CCCC[C@H]1NC(=O)[C@@H](N)Cc1ccc(O)cc1)C(N)=O`, the Ratio Ki in data set [2] amounted to 343. The Emax in data set [4] was determined as 130%; in data set [6] it was 162%. Moreover, the half-life in data set [7] is more than 20 h. For the same molecule, the pKi in data set [1] is 5.84; in data set [3] it was 8.38. Also, in data set [5], the pEC50 is 6.58.
Regarding `NC(=O)C(Cc1ccc(F)cc1)NC(=O)[C@H](Cc1c[nH]c2ccccc12)NC(=O)[C@@H]1CCCC[C@@H]1NC(=O)[C@@H](N)Cc1ccc(O)cc1` (some centres undefined), the Ratio Ki in data set [2] amounted to 54. Further, the pKi was 5.11 in data set [1] and 6.84 in data set [3].
Consider `Cc1cc(CC(N)C(=O)N[C@@H]2CCCC[C@@H]2C(=O)N[C@@H](Cc2ccccc2)C(=O)N[C@H](C(N)=O)[C@@H](C)c2ccccc2)cc(C)c1O` (some centres undefined), for which, in data set [2], the Ratio Ki stood at 302. Further, the Emax in data set [4] stood at 146%; in data set [6], 159%. The molecule further had a half-life in data set [7] of more than 20 h. Besides, the figures for the pKi in data set [1] and in data set [3] were 6.85 and 9.33, respectively. Further, in data set [5], the pEC50 is 7.77.
In the case of `Cc1cc(CC(N)C(=O)N[C@@H]2CCCC[C@@H]2C(=O)N[C@@H](Cc2ccccc2)C(=O)N[C@@H](C(N)=O)[C@H](C)c2ccccc2)cc(C)c1O` (some centres undefined), the Ratio Ki in data set [2] was determined as 20. Also, the pKi in data set [1] is 6.70; in data set [3] it was 8.01.
The corresponding values for `C[C@H](c1ccccc1)[C@@H](NC(=O)[C@H](Cc1c[nH]c2ccccc12)NC(=O)[C@H]1CCCC[C@H]1NC(=O)[C@@H](N)Cc1ccc(O)cc1)C(N)=O` are 97, 5.47 and 7.46.
In data set [1], `NC(=O)C(Cc1ccc(F)cc1)NC(=O)[C@H](Cc1ccccc1)NC(=O)[C@H]1CCCC[C@H]1NC(=O)[C@@H](N)Cc1ccc(O)cc1` (some centres undefined) showed a pKi of 6.44.
In turn, `NC(=O)C(Cc1ccc(F)cc1)NC(=O)[C@H](Cc1ccccc1)NC(=O)[C@@H]1CCCC[C@@H]1NC(=O)[C@@H](N)Cc1ccc(O)cc1` (some centres undefined) gave a pKi in data set [1] of 6.16. This pKi lies 0.28 log units lower than the previous one.
Consider `NC(=O)[C@H](Cc1ccccc1)NC(=O)[C@H](Cc1c[nH]c2ccccc12)NC(=O)[C@@H]1CCCN1C(=O)[C@@H](N)Cc1ccc(O)cc1` [ENDOMORPHIN-1], for which the results for the maximum response (Emax) in data set [4] and in data set [6] were 124% and 149%, respectively. Also, in data set [7], the half-life is 0.105 h.
With `Cc1cc(CC(N)C(=O)N[C@@H]2CCCC[C@@H]2C(=O)N[C@@H](Cc2c[nH]c3ccccc23)C(=O)N[C@H](C(N)=O)[C@@H](C)c2ccccc2)cc(C)c1O` (some centres undefined), the Ratio Ki in data set [2] came to 132. Besides, the figures for the Emax in data set [4] and in data set [6] were 145% and 162%, respectively. Moreover, the pKi in data set [1] was 6.91; in data set [3], 9.03. For the same molecule, the negative logarithm of the EC50 (pEC50) in data set [5] is 7.66.
In the case of `C[C@@H](NC(=O)[C@@H](N)Cc1ccc(O)cc1)C(=O)NCC(=O)N(C)[C@@H](Cc1ccccc1)C(=O)NCCO`, the Emax came to 119% in data set [4] and 178% in data set [6].
